Experimental data published in ChEMBL document CHEMBL3580561, “Mitigation of Acetylcholine Esterase Activity in the 1,7-Diazacarbazole Series of Inhibitors of Checkpoint Kinase 1” (J Med Chem, 2015).

Key:
[1] = Volume of distribution at steady state in cynomolgus monkey at 1 mg/kg, iv solution at pH 4.5; assay type: ADME, organism-based, Macaca fascicularis; details: in vivo, read-out: Vdss
HT-29 [2] = test: Cytotoxicity against human HT-29 cells assessed as 10-fold reduction of gemcitabine IC50 after 72 hrs by Isobologram assay relative to untreated control; assay type: functional
Outline: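 HT-29 cells exposed 72 h to a range of gemcitabine hydrochloride concentrations, alone or combined with varying ChK1 inhibitor concentrations. Viability read by CellTiter-Glo luminescence. […] Synergy judged by combination index or Bliss independence analysis.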

[3] = Cmax in cynomolgus monkey at 2 mg/kg, po suspension at pH 6.5; assay type: ADME, organism-based, Macaca fascicularis; set-up: dose 2 mg/kg, route oral; details: in vivo
[4] = Plasma protein binding in Sprague-Dawley rat; assay type: ADME, cell-free; details: read-out: PPB (converted)
[5] = (§1) Oral bioavailability in CD1 mouse at 5 mg/kg suspension at pH 6.5; assay type: ADME, organism-based; details: CD1, mouse, in vivo, 5 mg/kg, pH 6.5
HT-29 [6] = test: Potentiation of gemcitabine-induced anticancer activity in human HT-29 cells xenografted in po treated NCr nude mouse assessed as reduction in tumor volume measured after five cycles with 120 mg/kg, ip gemcitabine at five day intervals; assay type: functional, organism-based
Outline: (§2)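 NCr nude mice aged 8–12 weeks were inoculated with 5×10^6 HT-29 cells in HEPES-buffered saline:Matrigel 50:50. At 125–250 mm³, tumors were split into volume-matched cohorts (n=5 or 10). Gemcitabine in saline was given i.p., and the inhibitor as an MCT suspension by oral gavage 24 h later. Tumor volume and body weight were monitored. %TGI was derived by linear mixed-effect modeling, with two-way ANOVA/Tukey for p-values.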

[7] = Clearance in cynomolgus monkey at 1 mg/kg, iv solution at pH 4.5; assay type: ADME, organism-based, Macaca fascicularis; details: in vivo
HT-29 [8] = test: Potentiation of 60 mg/kg gemcitabine-induced anticancer activity in human HT-29 cells xenografted in po treated mouse assessed as increase in gammaH2AX by Western blot analysis; assay type: functional, organism-based
Outline: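 HT-29 xenograft mice (n=4 per randomized group) got gemcitabine 60 mg/kg or saline. After 24 h they received an oral inhibitor dose in MCT (0.5% methylcellulose/0.2% Tween 80) or vehicle. Tumors were excised 16 h later, flash-frozen and lysed. Western blots (25 μg/lane) were probed for pS139 H2AX and total H2AX with IR-dye detection. The γH2AX:total ratio is expressed as fold-change from the gemcitabine-only group mean.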

[9] = AUC in cynomolgus monkey at 2 mg/kg, po suspension at pH 6.5; assay type: ADME, organism-based, Macaca fascicularis; details: in vivo
[10] = Clearance in CD1 mouse at 1 mg/kg, iv solution at pH 4.5; assay type: ADME, organism-based; details: in vivo
[11] = Cmax in Beagle dog at 2 mg/kg, po suspension at pH 6.5; assay type: ADME, organism-based, Canis lupus familiaris; set-up: dose 2 mg/kg, route oral; details: in vivo
[12] = AUC in Beagle dog at 2 mg/kg, po suspension at pH 6.5; assay type: ADME, organism-based, Canis lupus familiaris; details: in vivo
[13] = Plasma protein binding in CD1 mouse; assay type: ADME, cell-free; details: read-out: PPB (converted)
[14] = Oral bioavailability in cynomolgus monkey at 2 mg/kg suspension at pH 6.5; assay type: ADME, organism-based, Macaca fascicularis; details: in vivo
[15] = Oral bioavailability in Sprague-Dawley rat at 5 mg/kg suspension at pH 6.5; assay type: ADME, organism-based; details: in vivo
[16] = Cmax in Sprague-Dawley rat at 5 mg/kg, po suspension at pH 6.5; assay type: ADME, organism-based; set-up: dose 5 mg/kg, route oral; details: in vivo
Acetylcholinesterase = Acetylcholinesterase (Homo sapiens, UniProt P22303); test: Inhibition of human acetylcholine esterase by horseradish peroxidase-coupled fluorescence assay
Chain of Acetylcholinesterase (P22303 whole entry): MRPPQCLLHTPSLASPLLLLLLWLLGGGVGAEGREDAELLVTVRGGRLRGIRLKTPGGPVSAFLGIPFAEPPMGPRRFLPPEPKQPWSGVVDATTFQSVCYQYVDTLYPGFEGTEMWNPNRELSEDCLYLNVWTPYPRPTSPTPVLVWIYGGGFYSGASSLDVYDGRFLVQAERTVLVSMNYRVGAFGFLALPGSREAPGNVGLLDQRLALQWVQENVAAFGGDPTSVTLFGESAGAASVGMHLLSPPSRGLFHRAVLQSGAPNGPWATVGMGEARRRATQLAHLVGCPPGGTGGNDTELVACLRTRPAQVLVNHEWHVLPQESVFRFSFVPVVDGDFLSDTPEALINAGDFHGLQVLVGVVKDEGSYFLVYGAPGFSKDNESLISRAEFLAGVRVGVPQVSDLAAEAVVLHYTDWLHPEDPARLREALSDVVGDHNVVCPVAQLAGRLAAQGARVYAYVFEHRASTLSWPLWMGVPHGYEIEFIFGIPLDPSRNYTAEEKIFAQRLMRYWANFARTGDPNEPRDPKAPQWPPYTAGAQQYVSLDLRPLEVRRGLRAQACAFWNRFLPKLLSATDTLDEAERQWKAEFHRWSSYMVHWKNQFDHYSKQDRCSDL
Outline: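 Human AChE at 0.006 U/ml, with 0.25 μM acetylcholine chloride, 0.06 U/ml choline oxidase, 0.05 U/ml horseradish peroxidase and 200 μM Amplex Red, in proprietary buffer with test compound. Incubated 30 min at 25 °C. Fluorescence read.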

HT-29 [17] = test: Cytotoxicity against human HT-29 cells after 72 hrs by CellTiter-Glo luminescent assay; assay type: functional; details: HT-29, 72 h
Outline: (§3)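 HT-29 cells exposed 72 h to a range of gemcitabine concentrations, alone or combined with a range of ChK1 inhibitor concentrations. Viability read by CellTiter-Glo luminescence. […] Synergy assessed by combination index or Bliss independence.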

[18] = Clearance in Sprague-Dawley rat at 1 mg/kg, iv solution at pH 4.5; assay type: ADME, organism-based; details: in vivo
[19] = AUC in Sprague-Dawley rat at 5 mg/kg, po suspension at pH 6.5; assay type: ADME, organism-based; details: in vivo
HT-29 [20] = test: Cytotoxicity against human HT-29 cells assessed as 10-fold reduction of gemcitabine IC50 after 72 hrs by Isobologram assay; assay type: functional; details: HT-29, 72 h; outline: as §3
[21] = Volume of distribution at steady state in Beagle dog at 1 mg/kg, iv solution at pH 4.5; assay type: ADME, organism-based, Canis lupus familiaris; details: in vivo, read-out: Vdss
[22] = Plasma protein binding in Beagle dog; assay type: ADME, cell-free, Canis lupus familiaris; details: read-out: PPB (converted)
[23] = Clearance in Beagle dog at 1 mg/kg, iv solution at pH 4.5; assay type: ADME, organism-based, Canis lupus familiaris; details: in vivo
[24] = (§4) AUC in CD1 mouse at 5 mg/kg, po suspension at pH 6.5; assay type: ADME, organism-based; details: CD1, mouse, in vivo, 5 mg/kg, pH 6.5
[25] = Oral bioavailability in Beagle dog at 2 mg/kg suspension at pH 6.5; assay type: ADME, organism-based, Canis lupus familiaris; details: in vivo
[26] = target: T1, Serine/threonine-protein kinase Chk1 (Homo sapiens, UniProt O14757); test: Inhibition of CHK1 in human HT29 cells assessed as phosphorylation of histone H3 after 24 hrs by checkpoint abrogation cellular assay; assay type: cell-based, HT-29
T1 sequence (O14757 whole entry): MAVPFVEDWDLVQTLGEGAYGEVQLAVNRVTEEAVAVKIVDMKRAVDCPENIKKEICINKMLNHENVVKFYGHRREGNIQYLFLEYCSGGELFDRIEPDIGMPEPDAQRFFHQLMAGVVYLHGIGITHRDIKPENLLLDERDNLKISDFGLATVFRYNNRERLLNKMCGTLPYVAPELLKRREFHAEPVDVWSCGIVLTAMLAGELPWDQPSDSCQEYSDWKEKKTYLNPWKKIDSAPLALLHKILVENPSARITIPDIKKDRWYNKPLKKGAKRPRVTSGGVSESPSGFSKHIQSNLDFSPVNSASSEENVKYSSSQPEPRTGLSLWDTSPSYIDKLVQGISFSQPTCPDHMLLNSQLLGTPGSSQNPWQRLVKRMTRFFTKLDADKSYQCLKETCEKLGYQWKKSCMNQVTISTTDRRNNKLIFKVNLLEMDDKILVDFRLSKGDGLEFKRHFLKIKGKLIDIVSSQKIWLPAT

[27] = Volume of distribution at steady state in CD1 mouse at 1 mg/kg, iv solution at pH 4.5; assay type: ADME, organism-based; details: in vivo, read-out: Vdss
[28] = target: T1, Serine/threonine-protein kinase Chk1; test: Inhibition of human recombinant Chk1 using biotinylated AKT substrate after 30 mins by Alphascreen biochemical assay
[29] = Volume of distribution at steady state in Sprague-Dawley rat at 1 mg/kg, iv solution at pH 4.5; assay type: ADME, organism-based; details: in vivo, read-out: Vdss
[30] = Plasma protein binding in cynomolgus monkey; assay type: ADME, cell-free, Macaca fascicularis; details: read-out: PPB (converted)
[31] = Cmax in CD1 mouse at 5 mg/kg, po suspension at pH 6.5; assay type: ADME, organism-based; set-up: dose 5 mg/kg, route oral; details: in vivo
Mus musculus [32] = test: Toxicity in human HT-29 cells xenografted in NCr nude mouse assessed as body weight change measured after five cycles with 120 mg/kg, ip gemcitabine at five day intervals at 50 mg/kg, po; assay type: organism-based; details: in vivo; outline: as §2
Mus musculus [33] = test: as §1; assay type: ADME, organism-based; details: mouse, in vivo, pH 6.5, 5 mg/kg
Mus musculus [34] = test: Toxicity in human HT-29 cells xenografted in NCr nude mouse assessed as body weight change measured after four cycles with 60 mg/kg, ip gemcitabine at four day intervals at 50 mg/kg, po; assay type: organism-based; details: in vivo; outline: as §2
Mus musculus [35] = test: as §4; assay type: ADME, organism-based; details: mouse, in vivo, pH 6.5, 5 mg/kg
HT-29 [36] = test: Potentiation of gemcitabine-induced anticancer activity in human HT-29 cells xenografted in NCr nude mouse assessed as reduction in tumor volume measured after four cycles with 60 mg/kg, ip gemcitabine at four day intervals at 50 mg/kg, po; assay type: functional; set-up: scale not given: the % may be the effect or the level left
Outline: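 NCr nude mice, 8–12 weeks old, inoculated with 5×10^6 HT-29 cells in HEPES-buffered saline:Matrigel 50:50. Volume-matched cohorts formed at 125–250 mm³. Gemcitabine 60 mg/kg given i.p. in saline. Inhibitor given orally in 0.5% methylcellulose/0.2% Tween 80 suspension 24 h later. Four cycles at four-day intervals. Tumor volume monitored. %TGI by linear mixed-effect modeling; two-way ANOVA with Tukey test.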

HT-29 [37] = test: Potentiation of gemcitabine-induced anticancer activity in human HT-29 cells xenografted in po treated NCr nude mouse assessed as reduction in tumor volume measured after four cycles with 60 mg/kg, ip gemcitabine at four day intervals; assay type: functional, organism-based; outline: as §2

Row | Compound | Vd [1] [L/kg] | fold change (FC) (HT-29 [2]) | Cmax [3] [nM] | fraction unbound [4] | clearance [7] [mL/min/kg] | Activity (HT-29 [8]) | AUC [9] [µM·h] | Cmax [11] [nM] | AUC [12] [µM·h] | fraction unbound [13] | bioavailability [14] [%] | bioavailability [15] [%] | Cmax [16] [nM] | IC50 (Acetylcholinesterase) [nM] | GI50 (HT-29 [17]) [nM] | clearance [18] [mL/min/kg] | AUC [19] [µM·h] | EC10 (HT-29 [20]) [nM] | Vd [21] [L/kg] | fraction unbound [22] | other results
1 | N#Cc1cc2c(cn1)[nH]c1ncc(-c3ccc(CN4CCCCC4)cc3)cc12 | 25.7 | 870 | 44 | 0.047 | 45.8 | Dose-dependent effect | 0.869 | 21 | 0.101 | 0.05 | 43.8 | 67.4 | 520 | 333 | 8700 | 24.7 | 6.19 | 10 | 23.4 | 0.132 | bioavailability [5]: 86.5%; Activity (HT-29 [6]): Dose-dependent effect; clearance [10]: 55.8 mL/min/kg; clearance [23]: 118 mL/min/kg; AUC [24]: 2.68 µM·h; bioavailability [25]: 13.1%; EC50 [26]: 53.2 nM; Vd [27]: 6.57 L/kg; IC50 [28]: 1 nM; Vd [29]: 6.35 L/kg; fraction unbound [30]: 0.117; Cmax [31]: 386 nM; Activity (Mus musculus [32]): Non-toxic
2 | N#Cc1cc2c(cn1)[nH]c1ncc(-c3ccc(CN4CCC5(CC4)COC5)cc3)cc12 | 17.1 | > 156 | 86 | 0.025 | 30.8 | Dose-dependent effect | 0.91 | 200 | 3.51 | 0.038 | 34 | 116 | 1100 | 2420 | > 2500 | 27.5 | 8.63 | 16 | 9.63 | 0.052 | F (Mus musculus [33]): 48.5%; Activity (Mus musculus [34]): Non-toxic; clearance [23]: 10.9 mL/min/kg; AUC (Mus musculus [35]): 1.33 µM·h; Activity (HT-29 [36]): 111%; bioavailability [25]: 46.7%; EC50 [26]: 72.8 nM; Vd [27]: 7.33 L/kg; IC50 [28]: 2.5 nM; Vd [29]: 7.55 L/kg; fraction unbound [30]: 0.049; Activity (HT-29 [37]): Dose-dependent effect; Cmax [31]: 191 nM
